Bioassay records as filed in PubChem.
The list is not random: actives were taken first. Their share in the collection is about 2.3%.
TRPC4 potent = TRPC4 (mouse) allosteric potentiation; actives 0.42% (n = 310,000); B-score at 10 µM; HEK293 TRPC4beta/mu-opioid, DAMGO EC20, Fluo-4 Ca2+ flux; active compounds read high;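 active = B-score of calcium response area above 5 SD of library B-scores, with initial fluorescence ratio within 5 SD of library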;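 also: B-score of integrated fluorescence ratio over time as area under calcium response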
Target sequence (Q9QUQ5 whole entry, looked up): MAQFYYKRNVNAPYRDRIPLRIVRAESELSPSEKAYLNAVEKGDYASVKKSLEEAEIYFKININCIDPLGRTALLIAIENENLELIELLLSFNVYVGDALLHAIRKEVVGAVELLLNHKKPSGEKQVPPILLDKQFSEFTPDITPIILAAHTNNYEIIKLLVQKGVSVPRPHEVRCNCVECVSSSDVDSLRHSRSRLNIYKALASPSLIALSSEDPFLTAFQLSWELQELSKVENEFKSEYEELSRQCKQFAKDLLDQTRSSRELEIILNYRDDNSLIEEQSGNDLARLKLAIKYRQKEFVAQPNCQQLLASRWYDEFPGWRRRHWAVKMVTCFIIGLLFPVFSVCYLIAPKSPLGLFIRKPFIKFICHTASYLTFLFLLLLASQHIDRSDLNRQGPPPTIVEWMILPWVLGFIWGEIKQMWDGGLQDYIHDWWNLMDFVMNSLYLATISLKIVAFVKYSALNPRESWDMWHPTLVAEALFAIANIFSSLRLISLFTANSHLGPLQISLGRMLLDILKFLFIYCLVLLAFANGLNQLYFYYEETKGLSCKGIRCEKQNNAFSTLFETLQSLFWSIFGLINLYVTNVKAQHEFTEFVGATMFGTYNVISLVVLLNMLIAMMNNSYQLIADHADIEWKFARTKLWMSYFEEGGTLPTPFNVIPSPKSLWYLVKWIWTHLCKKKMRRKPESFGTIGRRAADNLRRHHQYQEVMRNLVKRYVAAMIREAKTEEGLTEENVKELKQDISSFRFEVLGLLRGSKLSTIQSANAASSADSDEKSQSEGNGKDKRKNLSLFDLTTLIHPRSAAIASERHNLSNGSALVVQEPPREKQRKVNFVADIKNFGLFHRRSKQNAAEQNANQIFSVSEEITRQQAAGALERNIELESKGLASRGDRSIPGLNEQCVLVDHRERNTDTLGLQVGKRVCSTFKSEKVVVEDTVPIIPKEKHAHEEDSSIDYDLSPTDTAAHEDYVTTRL
TRPC4 act = activators of mouse TRPC4 channel. HEK293 TRPC4beta/mu-opioid, Fluo4 calcium fluorescence; active compounds read high. B-score at 10 µM. actives 0.49% (n = 310,000);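 active = B-score above 5 SD of library B-scores, and initial fluorescence ratio not above library mean plus 5 SD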;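 also: positive B-score marks a calcium rise read as TRPC4 activation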
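Technique: kinetic Fluo4 calcium fluorescence; Test system: TRPC4beta and mu-opioid receptor HEK293 stable cells; Measure: B-scored integrated calcium fluorescence ratio; Benchmarks: low control buffer alone, high control maximal DAMGO; Schedule: 45 min room-temperature Fluo4 loading, 110 s read.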
TRPC6 inh = mouse TRPC6 channel inhibition; Q61143; HEK293-TRPC6, membrane potential dye, ACh-evoked depolarization; active compounds read low; B-score at 10 µM; actives 1.1% (n = 310,000); AID 2553;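 active = B-score under library mean minus 3 SD, initial fluorescence not abnormally high, positive integrated signal ratio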;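 also: B-score derived from integrated fluorescence ratio over the kinetic read; more negative B-score means stronger inhibition of depolarization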
TRPC4 inh = TRPC4 (mouse) channel inhibition; Q9QUQ5; HEK293 TRPC4beta/mu-opioid, DAMGO-evoked Fluo4 calcium flux; active compounds read low; B-score at 10 µM; actives 0.39% (n = 300,000); AID 2247;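 active = B-score over 3 SD under the library average, no early fluorescence shift, positive overall ratio signal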
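material = TRPC4beta/mu-opioid receptor HEK293 cell line | probe or stimulus = sequential submaximal and maximal DAMGO stimulation | compound dosing = one concentration per compound | measured by = Fluo4 Ca2+ flux fluorescence | evaluation = integrated fluorescence ratio relative to baseline, converted to per-well B score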
TRPC6 activator = activates the mouse TRPC6 cation channel. Q61143. AID 2550. HEK293-TRPC6 membrane potential dye fluorescence; active compounds read high. B-score at 10 µM. actives 0.13% (n = 310,000);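 active = B-score of the integrated fluorescence ratio above library mean plus 3 SD, and starting fluorescence ratio within library mean plus 5 SD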;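 also: higher score means more depolarization so channel activation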
Active calls of the source: *; i = inactive.

SMILES	TRPC4 potent	TRPC4 act	TRPC6 inh	TRPC4 inh	TRPC6 activator
NC(c1ccccc1)c1ccncc1 (stereo unspecified)	i	i	i	i	i
CC12CCC(C(=O)N/N=C/c3ccc(O)cc3O)(OC1=O)C2(C)C (stereo unspecified)	i	i	i	i	i
COc1ccc(CN=C2NN=C(c3ccc(Cl)cc3)CS2)cc1	i	i	i	-6*	i
Cc1ccc(S(=O)(=O)Nc2cccc(C(=O)NCC(c3ccccc3)N(C)C)c2)cc1F (stereo unspecified)	i	66*	i	-10*	i
C/C(=N\Nc1ccc(C(=O)O)cc1)c1ccc2c(c1)Nc1ccccc1S2	i	i	i	-6*	i
Cc1ccc(-c2nc(NCCN(C)C)c3ccccc3n2)cc1	i	i	i	i	i
CC(=O)c1ccc(NC2=C(N3CCOCC3)C(=O)c3ccccc3C2=O)cc1	i	i	i	i	i
Cc1ccc(O)c(C(=O)c2cc(C#N)c(=O)n(-c3c(C)n(C)n(-c4ccccc4)c3=O)c2)c1	i	i	i	i	i
Cc1nc2ccccc2n1CC(O)COc1ccccc1Cl (stereo unspecified)	i	i	i	-7*	i
CC(C)=CC(=O)N1CC[C@@H](N2CCN(c3ccccc3F)CC2)[C@H](O)C1	i	i	i	i	i
Clc1ccc(-c2nnc(COc3ncnc4ccccc34)o2)cc1	i	i	i	i	i
O=C(c1ccncc1)N1c2ccccc2Sc2ccccc21	26*	i	i	i	i
Cc1c(N(C)S(=O)(=O)c2cc(C(=O)N3CCCC3)ccc2Cl)c(=O)n(-c2ccccc2)n1C	i	i	i	i	i
COc1ccc(CNC(=O)CSc2nc(SC)ns2)cc1	i	i	i	i	i
Cc1nc(NCCc2cnc[nH]2)c2oc3ccccc3c2n1	i	82*	i	i	i
Cc1cc(C)cc(N(CCC#N)C(=O)COC(=O)c2nc3nc(C)cc(C)n3n2)c1	i	i	i	i	i
CN(CCOc1ccccc1)S(=O)(=O)c1ccc2oc3ccccc3c2c1	i	i	i	i	i
Cc1noc(C)c1S(=O)(=O)N1CCC(C(=O)NCCCN2CC(C)CC(C)C2)CC1 (stereo unspecified)	i	111*	i	i	i
CC1(c2ccc(OC(F)F)cc2)NC(=O)N(CC(=O)Nc2ccc3c(c2)OCO3)C1=O (stereo unspecified)	12*	89*	i	i	i
O=C(NC(=S)NNC(=O)c1cccs1)c1ccccc1	i	82*	i	i	i
N=c1n(CCO)c2ccccc2n1Cc1ccc(Cl)cc1	i	i	i	-6*	i
CCOC(=O)c1sc(Nc2cccc(C)c2C)nc1C	i	i	i	i	i
CNC[C@H](CC1CCCCC1)NC[C@H](Cc1ccccc1)NCCC12CC3CC(CC(C3)C1)C2	i	152*	i	i	i
CC(=O)N(Cc1ccco1)c1nc(C(=O)Nc2ccc(Cl)cc2)c(C)s1	i	i	i	i	i
CN(C)C(CNC(=O)c1ccc(S(=O)(=O)N(C)C)cc1)Cc1ccccc1 (stereo unspecified)	i	74*	i	i	i
SMILES	TRPC4 potent	TRPC4 act	TRPC6 inh	TRPC4 inh	TRPC6 activator
CC(=O)Nc1ccc(/C=N/N2C(=O)NC(C)(c3ccc(OC(F)F)cc3)C2=O)cc1 (stereo unspecified)	i	95*	i	i	i
COC(=O)c1nnn(CC(=O)NC(=O)Nc2ccccc2)c1C(=O)OC	i	i	i	i	i
O=C(CN1C(=O)NC2(CCCc3ccccc32)C1=O)N1CCN(C(=O)c2ccco2)CC1 (stereo unspecified)	i	i	i	i	i
COc1ccc(S(=O)(=O)NC2CCCC2)c(Cl)c1Cl	11*	i	i	i	i
CC(C)Cn1c(CN2CCN(C)C(CCO)C2)nc2ccccc21 (stereo unspecified)	19*	i	i	i	i
Cc1cc(C)nc(S/C=C/C(=O)c2ccccc2F)n1	i	i	i	i	i
Cn1c2ccccc2c(=O)c2ccc(C#CC3(N)CCCCC3)cc21	i	i	-8.61*	i	i
COc1cccc(-c2nc(SCC(=O)Nc3nc(-c4ccccc4)c(C)s3)[nH]c(=O)c2C#N)c1	i	i	i	i	i
Cc1ccc(C(=O)NCc2ccccn2)cc1Cl	10*	i	i	i	i
O=C(N/N=C/c1ccccc1)NC1CCCCC1	i	i	i	i	i
CCCCCCCCC[n+]1cccc2c3ccccc3ccc21	i	i	-5.7*	i	i
CCN(CC(=O)NCc1ccc(F)cc1)C(=O)CN1CCN(c2ccc(OC)cc2)CC1	i	i	i	i	i
CC(CNc1nc2ccc(Cl)cc2n2cnnc12)c1ccccc1 (stereo unspecified)	i	i	i	i	i
Cc1[nH]c2c(ccc3ccccc32)c1C1C(CCN)C1(C)C (stereo unspecified)	i	70*	i	i	i
c1ccc2c(-c3cn4ccccc4n3)c[nH]c2c1	i	i	-5.47*	-9*	i
CCOc1cccc(OCCCCn2ccnc2)c1	i	43*	i	i	i
COc1ccc(-n2c(-c3ccccc3)cc3c2CCCC3=O)cc1	i	i	i	i	i
C=CCc1ccccc1OCC(O)CN1CCN(c2ccccc2F)CC1 (stereo unspecified)	i	i	i	i	i
CSCCC(NC(=O)c1ccco1)C(=O)OC(C)C(=O)NC(=O)NC1CCCCC1 (stereo unspecified)	i	70*	i	i	i
Cc1ccc(C)c(N(CC(=O)NC2CCCC2)C(=O)c2csnn2)c1	i	70*	i	-10*	i
CCn1ccnc1CNC(=O)CC1C(=O)NCCN1CC(c1ccccc1)c1ccccc1 (stereo unspecified)	i	i	i	i	i
COc1ccc(S(=O)(=O)N2CCOCC2)cc1Br	i	i	i	i	i
CCCN1c2cccc3cccc(c23)S1(=O)=O	i	i	i	i	i
Cc1cc(C)cc(OCC(=O)O/N=C(\N)c2cccnc2)c1	i	i	i	i	i
CN(CCC(=O)Nc1ccc2c(c1)OCO2)Cc1ccccc1	i	53*	i	i	i
COc1ccc(CCNC(=O)CCC(=O)Nc2nnc(C(C)C)s2)cc1OC	i	i	i	i	i
CCCCNS(=O)(=O)c1ccc(NC(=O)C(Sc2ccccc2)c2ccccc2)cc1 (stereo unspecified)	i	i	i	i	i
